Rows were chosen to be rich in hits. Some 4.1% of all compounds tested hit in one or more screens of this group.
KCNQ1 act: potentiators or activators of KCNQ1 channel, primary screen, cell-based, thallium flux, high-throughput | Potassium voltage-gated channel subfamily KQT member 1 (Homo sapiens), P51787 | CHO-K1 KCNQ1, thallium flux FluxOR fluorescence; active compounds read high | B-score at 10 µM | actives 0.35% (n = 310,000) | AID 2648, 2010;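 active means fluorescence ratio B-score, a plate-corrected score, at least three library SD, with initial intensity B-score within 5 SD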
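System: CHO-K1 cells stably expressing KCNQ1 / Medium: assay buffer for compound exposure, DMSO matched across wells / Reagent: thallium- and potassium-containing depolarizing buffer / Compound: one concentration, matched DMSO / Incubation: 20 min compound pretreatment at room temperature / Measured by: kinetic FluxOR fluorescence, 10 s baseline plus 110 s post-stimulus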
KCNK9 block: KCNK9 potassium channel inhibitors, primary screen, HEK293 cells, thallium flux | FluxOR thallium flux fluorescence; active compounds read low | actives 1.2% (n = 310,000) | B-score at 10 µM | Potassium channel subfamily K member 9 (Homo sapiens), Q9NPC2 | AID 488922, 2010;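 active means ratio B-score over 3 SD below the library mean, with starting fluorescence within 5 SD of its mean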;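 further: negative B-score means less thallium flux so channel inhibition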
KCNQ1 block: inhibitors of human KCNQ1 channel, primary screen, cell-based, thallium flux, high-throughput; Potassium voltage-gated channel subfamily KQT member 1 (Homo sapiens), P51787; CHO-K1 KCNQ1, FluxOR thallium flux fluorescence; active compounds read high; B-score at 10 µM; actives 1.3% (n = 310,000); AID 2642, 2010;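 active means compounds whose thallium flux B-score, printed positive for inhibition, exceeds three library SD while starting fluorescence stays within three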;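 further: channel opened by potassium depolarization with thallium stimulus after 20 min compound exposure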
hERG rescue: hERG rescue from dofetilide block, primary screen, cell-based, CHO-hERG, FluxOR thallium flux, dofetilide IC70; AID 1511, 2009; activation (rescue from dofetilide block), less the hit threshold, % at 10 µM; actives 0.51% (n = 310,000); dofetilide IC70 present;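 active means activation above the mean of controls blocked by dofetilide plus 5 SD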;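 further: thallium influx through hERG after potassium depolarization seen as dye fluorescence rise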
KCC2 mod: KCC2 cotransporter modulators, thallium flux, primary screen, cell-based, HEK293 KCC2, FluoZin-2 fluorescence, MLSMR; Solute carrier family 12 member 5 (Homo sapiens), Q9H2X9; KCC2 cells, thallium flux FluoZin-2 fluorescence; B-score of Tl+ flux slope (higher = more flux/activation; lower = inhibition) at 10 µM; actives 2.2% (n = 190,000); AID 1456, 2008;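 active means thallium flux slope and its plate-corrected score both differing from the plate sample mean at a set confidence after two filtering rounds, in either direction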;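 further: slope of fluorescence scaled to starting intensity during 10 to 20 s after thallium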
Target sequence (Q9H2X9 whole entry, looked up): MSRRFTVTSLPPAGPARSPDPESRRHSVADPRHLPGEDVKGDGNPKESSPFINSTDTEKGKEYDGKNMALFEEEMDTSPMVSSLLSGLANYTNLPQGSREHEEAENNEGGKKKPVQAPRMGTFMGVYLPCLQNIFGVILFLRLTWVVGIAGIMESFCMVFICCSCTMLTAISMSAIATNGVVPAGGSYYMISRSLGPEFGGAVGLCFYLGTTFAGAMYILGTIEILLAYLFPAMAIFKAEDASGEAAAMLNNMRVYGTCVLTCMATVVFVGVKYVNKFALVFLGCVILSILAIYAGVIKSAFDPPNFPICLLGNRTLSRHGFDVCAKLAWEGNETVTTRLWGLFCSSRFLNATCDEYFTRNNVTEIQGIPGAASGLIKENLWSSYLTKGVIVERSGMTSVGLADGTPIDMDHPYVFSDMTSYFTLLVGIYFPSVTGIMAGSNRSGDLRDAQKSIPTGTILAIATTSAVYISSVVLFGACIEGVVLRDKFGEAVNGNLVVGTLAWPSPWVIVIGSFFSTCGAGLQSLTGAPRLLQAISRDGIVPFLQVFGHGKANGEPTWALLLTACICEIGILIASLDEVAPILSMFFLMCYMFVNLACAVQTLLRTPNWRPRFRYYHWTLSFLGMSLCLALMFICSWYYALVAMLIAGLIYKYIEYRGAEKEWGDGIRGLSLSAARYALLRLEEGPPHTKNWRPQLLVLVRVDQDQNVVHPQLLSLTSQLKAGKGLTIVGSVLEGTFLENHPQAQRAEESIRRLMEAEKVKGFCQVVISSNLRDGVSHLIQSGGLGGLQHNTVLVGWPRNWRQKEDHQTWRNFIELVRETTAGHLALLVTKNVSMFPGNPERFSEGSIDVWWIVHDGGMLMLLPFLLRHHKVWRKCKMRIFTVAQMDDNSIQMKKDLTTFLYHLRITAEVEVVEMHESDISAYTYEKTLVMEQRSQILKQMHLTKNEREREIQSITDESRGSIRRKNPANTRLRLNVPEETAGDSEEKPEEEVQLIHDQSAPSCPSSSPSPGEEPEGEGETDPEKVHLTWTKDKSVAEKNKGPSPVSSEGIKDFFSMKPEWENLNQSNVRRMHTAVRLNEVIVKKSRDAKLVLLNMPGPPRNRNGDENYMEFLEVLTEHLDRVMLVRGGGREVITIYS
KCNK3 inh: human KCNK3 channel inhibitors, primary screen, CHO cells, FluxOR thallium flux, B-score | FluxOR fluorescence; active compounds read low | B-score at 10 µM | actives 0.84% (n = 340,000) | Potassium channel subfamily K member 3 (Homo sapiens), O14649;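 active means B-score under library mean minus 4 SD, starting fluorescence ratio at most library mean plus 5 SD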;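 further: more negative B-score means stronger inhibition of thallium flux through KCNK3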
KCC2 sec1: KCC2 modulators in sodium-free buffer, confirmation, cell-based, HEK293 KCC2, thallium flux, secondary assay. normalised thallium flux (F/F0 slope) at 10 µM. FluoZin2 fluorescence; active compounds read high. shares compounds with KCC2 mod. actives 15% (n = 3,700);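 active means thallium flux slope above the same plate's solvent-only control mean plus 3 SD; inconclusive means the two replicate wells disagree; inactive means no significant difference from solvent-only control wells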
KCC2 bumet counter: thallium flux persisting under bumetanide in KCC2 cells, confirmation, counter-screen for KCC2 modulator project, cell-based, HEK293 KCC2, FluoZin2, secondary assay 3; actives 49% (n = 3,700); normalized thallium flux at 10 µM; shares compounds with KCC2 mod; HEK293-KCC2 + bumetanide/ouabain; active compounds read high; AID 1714, 2009;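 active means thallium entry rate above the same plate's blocked-transporter control wells by more than 3 SD; inconclusive means the two repeat wells disagree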;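 further: raw slope of fluorescence over initial fluorescence between 10 and 20 s after thallium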
KCC2 sec2: KCC2 modulators without ouabain present, confirmation, cell-based, HEK293 KCC2, thallium flux, FluoZin2, secondary assay 2. actives 23% (n = 3,700). AID 1715, 2009. thallium flux FluoZin2 fluorescence; actives lie on both sides; F/F0 rise rate, 10–20 s post-thallium. shares compounds with KCC2 mod. normalized thallium flux at 10 µM;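 active means thallium flux slope more than 3 SD above or below the plate's solvent-only control mean, mostly below; inconclusive means the two repeat wells disagreed; inactive means no significant shift from solvent-only controls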
HEK counter1: thallium flux modulation in parental HEK cells, confirmation, counter-screen for KCC2 modulator project, cell-based, counterscreen 1. shares compounds with KCC2 mod. HEK293 parental cells, thallium flux FluoZin2, ouabain; baseline-ratio fluorescence slope, 10–20 s after thallium. thallium flux rate (normalised fluorescence) at 10 µM. actives 46% (n = 3,700);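 active means thallium flux rate significantly above the same plate's solvent-only control wells, beyond their mean plus 3 SD; inconclusive means the two replicate wells gave conflicting results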
KCC2 ouabain: KCC2 inhibitors and activators, ouabain retest, confirmation, HEK-KCC2 cells; shares compounds with KCC2 mod; HEK293-KCC2, thallium flux FluoZin2 fluorescence; bidirectional: low = inhibitor, high = activator; raw Tl+ flux slope (below DMSO = inhibition, above = activation) at 10 µM; actives 48% (n = 3,700); AID 1717, 2009;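 active means thallium flux slope beyond 3 SD from same-plate DMSO control mean in most replicates, usually higher, sometimes lower; inconclusive means repeat tests gave conflicting results; inactive means no significant difference from controls in most replicates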;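 further: slope of initial-normalized fluorescence between seconds 10 and 20 after thallium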
HEK counter2: native HEK Tl+ uptake effects, second counter-screen – HEK cells, counterscreen 2, counter-screen for KCC2 modulator project, confirmation | shares compounds with KCC2 mod | HEK293 parental, thallium flux FluoZin-2 fluorescence slope | thallium flux slope at 10 µM | actives 33% (n = 3,700) | AID 1718, 2009;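 active means thallium flux slope above the same plate's solvent-control mean plus 3 SD in both duplicate wells; inconclusive means duplicate wells that disagreed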;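 further: run without ouabain in cells lacking the KCC2 cotransporter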
Large screens that a line does not name were inactive (follow-up assays come after a bar, where shown).

O=S(=O)(c1ccc(F)cc1)N1CCCCC1c1cccnc1 (centres undefined)	none
O=C(C1CCN(c2nc3ccc(Br)cc3s2)CC1)N1CCC2(CC1)OCCO2	KCC2 mod -5.07 | KCC2 sec1 inactive | KCC2 bumet counter inactive | KCC2 sec2 0.0272 | HEK counter1 inactive | KCC2 ouabain 0.0187 | HEK counter2 inactive
COc1ccc(CN2CCCC(C(=O)c3sccc3C)C2)cc1O (centres undefined)	none
O=C1C2CCCN2C(c2ccccc2)N1c1ccccn1 (centres undefined)	none
CC(=O)Nc1cc(C(=O)N2CCC3(CC2)OCCO3)ccc1S(=O)(=O)c1ccc(Cl)cc1	KCC2 mod -6.36 | KCC2 sec1 inactive | KCC2 bumet counter inactive | KCC2 sec2 inactive | HEK counter1 inactive | KCC2 ouabain inactive | HEK counter2 inactive
O=C1NC(=O)N(c2ccccc2)C(=O)/C1=C/c1coc2ccc(O)cc2c1=O	KCC2 mod -4.81 | KCC2 sec1 inactive | KCC2 bumet counter inactive | KCC2 sec2 inactive | HEK counter1 0.00581 | KCC2 ouabain 0.0138 | HEK counter2 inactive
CCCC(=O)Nc1cc(C(=O)N2CCC3(CC2)OCCO3)ccc1S(=O)(=O)c1ccc(C)cc1	KCC2 mod -5.15 | KCC2 sec1 inactive | KCC2 bumet counter inactive | KCC2 sec2 inactive | HEK counter1 inactive | KCC2 ouabain inactive | HEK counter2 inactive
Cn1cc(C(=O)NCc2ccccc2)c2ccccc21	none
COc1cc(/C=C/C(=O)c2c(O)n(CCc3ccccc3)c(=O)[nH]c2=O)ccc1O	KCC2 mod -6.38 | KCC2 sec1 inconclusive | KCC2 bumet counter -0.00962 | KCC2 sec2 inactive | HEK counter1 0.00126 | KCC2 ouabain 0.00397 | HEK counter2 inconclusive

Screening data deposited in PubChem BioAssay by several laboratories.
